Here are results for seven compounds from ChEMBL document CHEMBL4145675, “2-Phenylquinoline S. aureus NorA Efflux Pump Inhibitors: Evaluation of the Importance of Methoxy Group Introduction” (J Med Chem, 2018).

Series [1] concerns the target T1, Quinolone resistance protein NorA (Staphylococcus aureus) (UniProt P0A0J7).
T1 sequence (whole entry): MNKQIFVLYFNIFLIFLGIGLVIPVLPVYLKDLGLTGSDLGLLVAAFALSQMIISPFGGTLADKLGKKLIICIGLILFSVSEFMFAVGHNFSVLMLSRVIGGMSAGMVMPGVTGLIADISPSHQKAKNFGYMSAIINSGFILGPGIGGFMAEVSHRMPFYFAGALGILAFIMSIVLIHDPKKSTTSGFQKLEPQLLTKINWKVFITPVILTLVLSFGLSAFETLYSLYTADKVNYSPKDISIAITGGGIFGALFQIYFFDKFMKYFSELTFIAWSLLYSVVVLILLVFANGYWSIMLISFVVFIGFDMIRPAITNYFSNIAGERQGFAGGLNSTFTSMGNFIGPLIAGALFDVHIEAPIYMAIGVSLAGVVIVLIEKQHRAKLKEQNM
The series can be described thus: Inhibition of NorA in Staphylococcus aureus SA-K2378 assessed as synergistic potentiation of ciprofloxacin-induced antimicrobial activity at 0.78 to 100 ug/ml by microdilution method based Checkerboard assay. On the technique in general: Dilution methods test growth across graded concentrations, often in twofold steps.

For series [2], the system named is Staphylococcus aureus. The series can be described thus: Antimicrobial activity against Staphylococcus aureus SA-1199B expressing wild type norA and co-expressing GrlA A116E mutant by microdilution method. It counts as organism-based. The following applies: in vivo. The method in brief:
(§1)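 CLSI broth microdilution MIC of the compound alone. Strains: SA-K1902 (norA deleted), SA-K2378 (SA-K1902 carrying norA plus its promoter on multicopy plasmid pCU1), SA-1199B (norA overexpressing, GrlA A116E).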

The test system of series [3] is Staphylococcus aureus. As to the kind of experiment: Antimicrobial activity against Staphylococcus aureus ATCC 25923 by microdilution method. It counts as organism-based. The following applies: in vivo. The method in brief: (§2)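 Broth microdilution MIC per CLSI guidelines. ATCC 25923 is norA wild-type. SA-1199B overexpresses norA and carries an A116E GrlA substitution.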

For series [4], the system named is Staphylococcus aureus. The series can be described thus: Antimicrobial activity against NorA deficient Staphylococcus aureus SA-K1902 by microdilution method. The following applies: in vivo. It is filed as organism-based. The method in brief:
as §1

Series [5] concerns Staphylococcus aureus. The series can be described thus: Antimicrobial activity against Staphylococcus aureus SA-1199B expressing wild type norA by microdilution method. The following applies: in vivo. It is filed as organism-based. The method, boiled down: as §2
Series [6] has as its target T1, Quinolone resistance protein NorA (Staphylococcus aureus). The series can be described thus: Inhibition of NorA in Staphylococcus aureus SA-1199B expressing GrlA A116E mutant assessed as minimal potentiating drug concentration causing 8 fold reduction in ciprofloxacin MIC by microdilution method based Checkerboard assay.
Series [7] concerns Staphylococcus aureus. The series can be described thus: Synergistic potentiation of ciprofloxacin-induced antimicrobial activity against norA deleted Staphylococcus aureus SA-K1902 at 0.78 to 100 ug/ml by microdilution method based Checkerboard assay. It counts as functional, organism-based.
Series [8] concerns Staphylococcus aureus. The series can be described thus: Synergistic potentiation of ciprofloxacin-induced antimicrobial activity against Staphylococcus aureus SA-1199 at 0.78 to 100 ug/ml by microdilution method based Checkerboard assay. It counts as functional, organism-based.
The test system of series [9] is Staphylococcus aureus. The series can be described thus: Synergistic potentiation of ciprofloxacin-induced antimicrobial activity against wild type Staphylococcus aureus ATCC 25923 at 0.78 to 100 ug/ml by microdilution method based Checkerboard assay. It counts as functional, organism-based.
Series [10] addresses T1, Quinolone resistance protein NorA (Staphylococcus aureus). As to the kind of experiment: Inhibition of NorA in Staphylococcus aureus SA-1199B expressing GrlA A116E mutant assessed as reduction in EtBr efflux at 50 uM incubated for 5 mins by fluorescence based assay. The method in brief: (§3)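 Cells were grown overnight in cation-supplemented Mueller-Hinton broth at 35 °C and subcultured to OD600 0.7–0.8. They were loaded at OD600 0.8 with 25 µM EtBr plus 100 µM CCCP (final) for 20 min at room temperature. Cells were then resuspended in fresh broth with or without compound, 50 µM for the single-point screen or a concentration series for IC50. Fluorescence (ex 485/em 645 nm) was read for 5 min. Inhibition was calculated from the fluorescence decrease versus untreated cells. Biological triplicate, each run twice.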

In series [11] the target is Quinolone resistance protein NorA (Staphylococcus aureus, UniProt P0A0J7, A116E). The series can be described thus: Inhibition of NorA in Staphylococcus aureus SA-1199B expressing GrlA A116E mutant assessed as reduction in EtBr efflux incubated for 5 mins by fluorescence based assay. The method in brief:
as §3

Series [12] concerns the target T1, Quinolone resistance protein NorA (Staphylococcus aureus). The series can be described thus: Inhibition of NorA in Staphylococcus aureus SA-1199B expressing GrlA A116E mutant assessed as synergistic potentiation of ciprofloxacin-induced antimicrobial activity at 0.78 to 100 ug/ml by microdilution method based Checkerboard assay.
The target is the same in series [13]. The series can be described thus: Inhibition of NorA in Staphylococcus aureus SA-1199B expressing GrlA A116E mutant assessed as synergistic potentiation of ciprofloxacin-induced antimicrobial activity at 0.78 ug/ml by microdilution method based Checkerboard assay.

pIC50: −log10 of the molar value. ≈ marks a conversion by molar mass, not a printed value. Calls of active or inactive are those of the source. The calls are words filed in the database; no cut-off is given here.

In general, inhibition refers to the change of the read-out against control, counted positive when it falls. With `CCCOc1ccc(-c2cc(OCCN(CC)CC)c3ccccc3n2)cc1`, the inhibition entry in [1] is “Active”. The MIC in series [2] was greater than 241 µM; in series [3], 100 µg/mL (≈ 264 µM); in series [4] it was 50 µg/mL (≈ 132 µM); in series [5], greater than 100 µg/mL. Moreover, the Activity in [6] amounted to 12.5 µg/mL. In addition, the result in series [7] was inactive.
As usually defined, the pIC50 is −log10 of the IC50, conventionally taken in molar units. `CCCOc1ccc(-c2cc(OCCN(CC)CC)c3c(OC)cccc3n2)cc1`: the MIC is 30.6 µM (≈ 12.5 µg/mL) in series [2], 12.5 µg/mL (≈ 30.6 µM) in series [3] and 12.5 µg/mL (≈ 30.6 µM) in series [5]. Further, the inhibition entry in series [8], in series [12] and in series [13] was “Active” each time. The “synergistic potentiation of ciprofloxacin activity” value (“synergistic potentiation” below) in series [9] is “Active”. Further, the inhibition in [10] stood at 96.5%. In addition, in series [11], the pIC50 is 5.03. In addition, the Activity in [6] was 3.13 µg/mL.
Take `CCCOc1ccc(-c2cc(OCCN(CC)CC)c3c(OC)cc(OC)cc3n2)cc1`: the MIC was greater than 228 µM in series [2], 100 µg/mL (≈ 228 µM) in series [3], 25 µg/mL (≈ 57 µM) in series [4] and greater than 100 µg/mL in series [5]. The inhibition entry in series [8] and in series [12] was “Active” throughout. Also, the “synergistic potentiation” value in series [9] was “Active”. Further, in series [10], the inhibition was 93.1%. The negative-log IC50 (pIC50) in series [11] was 5.55. In addition, the Activity in series [6] turned out to be 1.56 µg/mL.
As to `COC(=O)[C@H]1[C@H]2C[C@@H]3c4[nH]c5cc(OC)ccc5c4CCN3C[C@H]2C[C@@H](OC(=O)c2cc(OC)c(OC)c(OC)c2)[C@@H]1OC` [RESERPINE], the inhibition result in series [1] was “Active”. Besides, the MIC was greater than 164 µM in series [2], greater than 100 µg/mL in series [3], greater than 100 µg/mL in series [4] and greater than 100 µg/mL in series [5]. Also, the Activity in series [6] was greater than 100 µg/mL. For the same compound, the result in series [7] was inactive.
`CCCOc1ccc(-c2cc(OCCN3CCCCCC3)c3ccc(OC)cc3n2)cc1`: the MIC in series [2] was 212.3 µM (≈ 92.3 µg/mL); in series [3], greater than 100 µg/mL; in series [5], 100 µg/mL (≈ 230 µM). Moreover, the inhibition result in series [8], in [12] and in [13] was “Active” throughout. The “synergistic potentiation” value in series [9] is “Active”. The inhibition in series [10] was 91.3%. The pIC50 in series [11] is 5.31. For the same compound, the Activity in series [6] turned out to be 3.13 µg/mL.
For `CCCOc1ccc(-c2cc(OCCN3CCc4cc(OC)c(OC)cc4C3)c3ccc(OC)cc3n2)cc1`, the MIC was greater than 189 µM in [2], greater than 100 µg/mL in series [3] and greater than 100 µg/mL in [5]. The inhibition entry in series [8], in series [12] and in [13] was “Active” each time. In series [9], the “synergistic potentiation” value is “Active”. The inhibition in [10] turned out to be 91%. Further, the pIC50 in series [11] is 5.33. For the same compound, the Activity in [6] turned out to be 3.13 µg/mL.
`CCCOc1ccc(-c2cc(OCCN3CCCCCC3)c3cc(OC)cc(OC)c3n2)cc1`: the figures for the MIC in series [2], in series [3] and in series [5] were greater than 215 µM, greater than 100 µg/mL and greater than 100 µg/mL, respectively. Besides, the inhibition entry in series [8], in series [12] and in series [13] was “Active” in each case. The “synergistic potentiation” value in series [9] is “Active”. For the same compound, in series [10], the inhibition was 80.3%. In addition, the negative-log IC50 (pIC50) in series [11] was 5.74. The Activity in series [6] is 1.56 µg/mL.
